B1: tRNA (parent)
chain: GUUCCGUUGGCGUAAUGGUAACGCGUCUCCCUCCUAAGGAGAAGACUGCGGGUUCGAGUCCCGUACGGAACG

This sample holds only a part of the variants without activity.

Variants of B1 are the subject of the data set. Nature of the data set: yeast fitness relative to wild type (ratio to wild type); higher = fitter; tRNA-Arg(CCU), competitive growth, 37 C, YPD. A digest of the protocol: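 Amplicons of the tRNA-Arg(CCU) gene were sequenced, 100-nucleotide paired-end, from the start population and from each end population of a pooled yeast competition. The competition, in six parallel replicates, lasted 24 hours in YPD at 37°C. Fitness relative to wild type was calculated from changes in genotype frequencies. Genotypes had to have ≥ 100 starting reads, and estimates < 0.5 were set to 0.5.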
Consider U3G C5A A20G C29U C31A C55U A57C, for which the yeast fitness was at most 0.5.

Take C4A G23A A40C: the yeast fitness was at most 0.5.

Turning to U3G G38A C60A, the yeast fitness is at most 0.5.

For the variant C4A G23C C24U A65G, the yeast fitness worked out at 0.556.

For the variant C4A G17A G51C, the yeast fitness is at most 0.5.

With U3C C46A, the yeast fitness turned out to be 0.912.

For U3C C46G, the yeast fitness turned out to be 0.912.

For the variant C4A C34A C62G, the yeast fitness was at most 0.5.

With C4A C24G C30U A45G, the yeast fitness turned out to be 0.523.

In the case of C4A C31G A40U A65U G68C, the yeast fitness stood at 0.595.

Consider U3C U16G C29U C46U G67C A69U, for which the yeast fitness was at most 0.5.

C4A A14C A21G C29A C34U A69U: the yeast fitness was at most 0.5.

Regarding C4A A42G C60G, the yeast fitness was found to be 0.53.

Turning to U3C G10C C27U C66U, the yeast fitness is at most 0.5.

Consider C4A C5U C22U C34A C49G, for which the yeast fitness was at most 0.5.

As for U3C G6C A14U A20G G25A G38A U47A C60G A70G, the yeast fitness is at most 0.5.

Take U3G G44A C66U: the yeast fitness was 0.582.

Take C4A C31G C62G G68C: the yeast fitness is at most 0.5.

On to U3C C27G C33A, for which the yeast fitness was determined as 0.655.

In the case of U3C G38A A45C, the yeast fitness is at most 0.5.

Take U3C G10C C27U G68C: the yeast fitness was at most 0.5.

Take U3G C24A C34A C46G: the yeast fitness is 0.581.

C4A C5A A20U: the yeast fitness was found to be 0.605.

Take U3C G9A C62G: the yeast fitness came to 0.681.

With U3C U8A U19A U54G, the yeast fitness was at most 0.5.

For the variant U3C G12A A57C C61A A69C, the yeast fitness was at most 0.5.

Regarding C4A C22G C55G G63C, the yeast fitness is at most 0.5.

C4A C11A C33G A57C C61G: the yeast fitness worked out at 0.534.

Regarding C4A G17A G51C G63A, the yeast fitness is at most 0.5.

In the case of U3G U8A C24A G56C, the yeast fitness was at most 0.5.

Turning to C4A C22U C33G A45C U47C U53G A69C, the yeast fitness was at most 0.5.

On to U3C U19G C27G C34A A42U, for which the yeast fitness is at most 0.5.

Consider C4A G18C C33U U59A, for which the yeast fitness is at most 0.5.

C4A C5U C30U A45G: the yeast fitness was 0.516.

As to C4A C27U U28G C33G A36G G56C, the yeast fitness was at most 0.5.

Regarding U3G C24A C30U, the yeast fitness was at most 0.5.

U3C G9A A69U: the yeast fitness was determined as 0.882.

Turning to U3G A15C, the yeast fitness turned out to be 0.511.

On to C4A G9A U13G C22U C61A A70C, for which the yeast fitness is at most 0.5.

In the case of C4A C60U, the yeast fitness was 0.825.

In the case of C4A A14U C34G C55U A65C, the yeast fitness is at most 0.5.

Regarding U3G U59C, the yeast fitness amounted to 0.888.

With U3C G23A C27G C33A, the yeast fitness is at most 0.5.

Turning to C4A C29G A37C U54A, the yeast fitness is at most 0.5.

As for C4A G10A G50A, the yeast fitness is at most 0.5.

As for C4A C11A U13C A70U, the yeast fitness is at most 0.5.

On to C4A C33G U47A, for which the yeast fitness was 0.625.

As to C4A C22U U54A, the yeast fitness is 0.685.

With C4A C55G, the yeast fitness came out at 0.55.

For the variant C4A C55U, the yeast fitness was 0.943.

For C4A C11G U13G G25A C62U G63A, the yeast fitness is at most 0.5.

For the variant C4A G17C G23C A45C U54C, the yeast fitness was at most 0.5.

Take C4A G10A A21G C22G A65G: the yeast fitness is at most 0.5.

In the case of U3C G38C A40G, the yeast fitness is 0.501.

C4A C27G A42G U53A: the yeast fitness was at most 0.5.

For C4A A42U A57U G58C, the yeast fitness is at most 0.5.

For C4A C55G C61U, the yeast fitness is at most 0.5.

In the case of C4A C5U C29G C33U U59G A69C, the yeast fitness is 0.533.

Regarding U3G G41C G51C A57G, the yeast fitness was at most 0.5.

As to U3G C4U A20G U35A G58A G67U, the yeast fitness was at most 0.5.

With U3C G10U U26C A42U, the yeast fitness was at most 0.5.

As to C4A C5U C24U U53A A65G, the yeast fitness is at most 0.5.

Consider U3C G25C G38A A42C G52A C62U, for which the yeast fitness was at most 0.5.

Turning to C4A C22A, the yeast fitness worked out at 0.706.

Consider C4A G12C U19C C24G A43U C61A, for which the yeast fitness worked out at 0.502.

As to U3C U13C U19A C22U G68C, the yeast fitness was at most 0.5.

On to U3C G58A, for which the yeast fitness came out at 0.922.

U3G U13C C33G: the yeast fitness was at most 0.5.

As to U3G G63A, the yeast fitness was found to be 0.849.

Consider U3G U54G A57C, for which the yeast fitness is at most 0.5.

For C4A G17A C24G G63C, the yeast fitness came out at 0.64.

Consider C4A C46G C61A, for which the yeast fitness is 0.522.

As to C4A C5U C34U U64G A69U, the yeast fitness is at most 0.5.

For C4A A37C, the yeast fitness is 0.707.

Turning to C4A G9A G18C C22A A69C, the yeast fitness was at most 0.5.

With C4A C31G A45G G50C, the yeast fitness stood at 0.576.

In the case of C4A G39C G44C G52C, the yeast fitness is 0.685.

For U3C G25U U59C A69C, the yeast fitness was 0.531.

With C4A C49G G63C, the yeast fitness amounted to 0.9.

In the case of U3G C5U, the yeast fitness was 0.724.

Turning to C4A G38C, the yeast fitness amounted to 0.652.

In the case of C4A C22A C55U, the yeast fitness is at most 0.5.

Consider U3G C31U C49U, for which the yeast fitness worked out at 0.681.

With U3C C55U A65G, the yeast fitness was found to be 0.514.

On to C4A G10C A57U, for which the yeast fitness is at most 0.5.

Regarding C4A A36C, the yeast fitness is 0.686.

With C4A G9A C22A C27G, the yeast fitness is at most 0.5.

C4A G18C C33G: the yeast fitness is 0.591.

For the variant C4A A14G C24U U32G A43G A65U, the yeast fitness is at most 0.5.

Turning to C4A A36C A57G A65U, the yeast fitness is at most 0.5.

Turning to C4A A65U, the yeast fitness stood at 0.719.

In the case of C4A A65G, the yeast fitness is 0.946.

Take C4A C5G C24U G25A A57U: the yeast fitness is at most 0.5.

On to C4A C22U C24A C29A A36C, for which the yeast fitness was determined as 0.518.

For U3G C5A C34A, the yeast fitness is at most 0.5.

For the variant U3C C31U A36U G39C, the yeast fitness was at most 0.5.

Regarding U3C U13A C31U G41A A57C A70U, the yeast fitness is at most 0.5.

In the case of U3G C5G A20C C61U, the yeast fitness is at most 0.5.

For U3C G12A C46U G52C, the yeast fitness was at most 0.5.

For the variant C4A C46G C55G, the yeast fitness is at most 0.5.

With U3G C30U G48C A65U G68C, the yeast fitness is at most 0.5.

In the case of U3G U8C A15U G25A C49A, the yeast fitness is at most 0.5.

U3C G12A C24A A36U C61U G67U: the yeast fitness worked out at 0.55.

Consider C4A C27G G52A, for which the yeast fitness was 0.713.

For C4A, the yeast fitness is 0.998.

U3C U8C U13C: the yeast fitness amounted to 0.548.

For C4A A20C C29A, the yeast fitness was at most 0.5.

As to U3C U59A C61G, the yeast fitness is 0.587.

Regarding U3C C31U G52A, the yeast fitness is 0.671.

Turning to C4A C46U C55U, the yeast fitness was at most 0.5.

Consider C4A G6A G50A, for which the yeast fitness is at most 0.5.

Take U3C U32A C46G C62A: the yeast fitness was at most 0.5.

Take C4A A15G C22U A36U C60A: the yeast fitness was at most 0.5.

As to C4A A21G C60G G67A, the yeast fitness was at most 0.5.

Take C4A A20G G58A A70C: the yeast fitness is 1.02.

On to C4A A15G C31G G50A, for which the yeast fitness is at most 0.5.

Turning to C4A A15G C27U, the yeast fitness worked out at 0.664.

Regarding C4A G18A, the yeast fitness worked out at 0.78.

With C4A G18C, the yeast fitness amounted to 0.58.

Turning to U3C G12A G48C, the yeast fitness was 0.558.

As to U3G C33U A42G A57U C61A, the yeast fitness was at most 0.5.

With U3G C11U A40C A45C U47C A57C C62U, the yeast fitness was at most 0.5.

Consider C4A A20C C27U G50A, for which the yeast fitness is 0.597.

In the case of C4A G9C C11G C30A C55A C62A, the yeast fitness is at most 0.5.

With C4A A40U, the yeast fitness worked out at 0.94.

Consider C4A A40C, for which the yeast fitness is 0.812.

In the case of U3G A20C G44C C61U, the yeast fitness is 0.606.

On to C4A A45U C55U A70C, for which the yeast fitness was at most 0.5.

Turning to U3C U8C, the yeast fitness amounted to 0.906.

Turning to U3C U8A, the yeast fitness is 0.639.

For the variant C4A C34G A70G, the yeast fitness is at most 0.5.

Turning to U3G A43U U54A A57C, the yeast fitness was determined as 0.588.

Regarding U3G C11U G67A, the yeast fitness was found to be 0.564.

With C4A G6A A40G U53G C62G C66U, the yeast fitness amounted to 0.6.

For the variant C4A C31U C34A A40G, the yeast fitness was at most 0.5.

C4A C5U C22U C34A C62U A70U: the yeast fitness was at most 0.5.

On to U3G U8C C62U, for which the yeast fitness came to 0.525.

For the variant C4A C29U C33A A36C A42C A45G, the yeast fitness was at most 0.5.

On to C4A C5U C22U C34A A65U, for which the yeast fitness was at most 0.5.

Turning to U3G U19A G51A C66G, the yeast fitness is at most 0.5.

C4A A14U A20C U28G A42G: the yeast fitness was at most 0.5.

U3G G18A A65U: the yeast fitness was 0.548.

In the case of U3G A14G C60G, the yeast fitness was at most 0.5.

C4A A14U A20C U28G G58C C61A: the yeast fitness was at most 0.5.

Turning to U3C C46A G67A A70C, the yeast fitness stood at 0.556.

As for U3G C30G A70C, the yeast fitness was found to be 0.628.

Turning to U3G A20C A21G C61A, the yeast fitness was at most 0.5.

For the variant C4A C5U C34U U64G, the yeast fitness amounted to 0.576.

For the variant U3G U28A C33U A36G C66A, the yeast fitness was at most 0.5.

Take C4A A14G U64A A70C: the yeast fitness was at most 0.5.

U3C G25C C33G C61G: the yeast fitness is at most 0.5.

With U3C G41A U53G U59A C62G, the yeast fitness was at most 0.5.

As to C4A C5U U8C, the yeast fitness was at most 0.5.

With C4A C29A, the yeast fitness stood at 0.637.

On to C4A A15U G18C C55U G56C G67A, for which the yeast fitness is at most 0.5.

As to U3C U16C C30G C31G A37U, the yeast fitness was determined as 0.718.

C4A C27U A42U C62U: the yeast fitness was at most 0.5.

Turning to C4A C5G U53A, the yeast fitness is at most 0.5.

Consider U3G C4G C22U C29U G52C G63A G67U A70C, for which the yeast fitness is at most 0.5.

Consider C4A C5U C22U C34A, for which the yeast fitness stood at 0.576.

In the case of C4A G17A G41A U54A A57C, the yeast fitness is at most 0.5.

For U3C U16A, the yeast fitness stood at 0.936.

As for U3G A43G G56A, the yeast fitness was found to be 0.601.

Take C4A C24G U32C C62U A69C: the yeast fitness was at most 0.5.

With C4A A70U, the yeast fitness came to 0.879.

Consider C4A A70G, for which the yeast fitness was 0.93.

Turning to U3G C4U, the yeast fitness is 0.915.

Source of the values: the RNAGym collection of RNA variant scans (doi:10.1126/science.aae0568).
